Experimental data reported in ChEMBL document CHEMBL1122490, “Aporphines. 48. Enantioselectivity of (R)-(-)- and (S)-(+)-N-n-propylnorapomorphine on dopamine receptors” (J Med Chem, 1983).

Columns and labels:
[1] = species: Rattus norvegicus; assay: Percent control of stimulation of cAMP production in rat striatal homogenate at 50 micro M concentration; type: functional
Method in brief: (§1)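 Rat corpus striatum homogenates were incubated with excess ATP and theophylline to inhibit phosphodiesterase. cAMP formed per 2.5-min assay above the basal (no agonist) level was measured by protein-binding assay. Results are given as mean pmol ± SEM, and as percent of the blank control, with 5–12 replicates per concentration.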

[2] = species: Rattus norvegicus; assay: Stimulation of cAMP production in homogenates of corpus striatum from rat brain, at a concentration of 50 uM.; type: functional, organism-based; method in brief: as §1
[3] = test system: Rattus norvegicus; assay: Stereotypic behavior of male Sprague-Dawley rats, after a sc administration of 5 dose(mg/kg); type: functional
Method in brief: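 Male Sprague-Dawley rats (175–200 g), group-housed with free food and water, 12-h light cycle. Drug freshly dissolved in ice-cold 1 mM citric acid/0.9% saline (1:4, v/v), given sc; vehicle injected as placebo. Stereotypy rated 0–3 by experienced observer from 30-s observations every 10 min over 60 min (maximum 18). Four to six rats per dose; means ± SEM.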

`NCCc1ccc(O)c(O)c1` showed a Control [1] of 217% and a cAMP production [2] of 5.39 N.
`CCCN1CCc2cccc3c2[C@@H]1Cc1ccc(O)c(O)c1-3.CCCN1CCc2cccc3c2[C@H]1Cc1ccc(O)c(O)c1-3` (racemic; (-)) was tested, and the Stereotypy score [3] was 18.
With `CCCN1CCc2cccc3c2[C@@H]1Cc1ccc(O)c(O)c1-3.CN1CCc2cccc3c2[C@H]1Cc1ccc(O)c(O)c1-3` (stereo in doubt; (+)) the Stereotypy score [3] was 17.5.
`CN1CCc2cccc3c2[C@H]1Cc1ccc(O)c(O)c1-3` [APOMORPHINE] gave a Stereotypy score [3] of 18.
`CCCN1CCc2cccc3c2[C@@H]1Cc1ccc(O)c(O)c1-3.CN1CCc2cccc3c2[C@H]1Cc1ccc(O)c(O)c1-3` (stereo in doubt; (-)) gave a Stereotypy score [3] of 17.7.
Work on `CCCN1CCc2cccc3c2[C@@H]1Cc1ccc(O)c(O)c1-3.CCCN1CCc2cccc3c2[C@H]1Cc1ccc(O)c(O)c1-3` (racemic; (+)) yielded a Stereotypy score [3] of 17.2.
